ChEMBL document CHEMBL1773072, “Diosgenin, a plant-derived sapogenin, exhibits antiviral activity in vitro against hepatitis C virus” (J Nat Prod, 2011)
The source made the active and inactive calls. No cut-off for these calls is given here.

Key:
[1] = test system: Hepatitis C virus; assay: Antiviral activity against Hepatitis C virus infected in human Ava5 cells assessed as decreased NS3 protein level at […] after 72 hrs by Western blotting; assay type: functional, organism-based; details: Hepacivirus hominis
Method in brief: (§1)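 Ava5 subgenomic replicon cells (Huh7-derived, HCV genotype 1b NS3–NS5B, neo) are kept in DMEM/10% FBS at 37 °C, 5% CO2 and exposed to compound for 72 h. Cells are washed in PBS and lysed in Tris/NaCl/1% Triton X-100. Lysates are clarified and run on 10% SDS-PAGE, then immunoblotted with anti-NS3; β-actin is the loading control.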

[2] = test system: Hepatitis C virus; assay: Antiviral activity against Hepatitis C virus infected in human Ava5 cells assessed as decreased NS3 protein level at 5 uM after 72 hrs by Western blotting in presence of IFN-alpha; assay type: functional, organism-based; details: Hepacivirus hominis
Method in brief: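 Ava5 replicon cells given compound (5 μM) or IFN-α (5, 10, 50 IU/mL), alone and combined, for 72 h. BILN 2061 served as NS3/4A inhibitor positive control. Washed cells stored at -80 °C, then lysates Western blotted for NS3 with β-actin as internal standard.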

[3] = test system: Hepatitis C virus; assay: Antiviral activity against Hepatitis C virus infected in human Ava5 cells expressing EG(delta4AB)SEAP reporter gene assessed as decreased viral replication measured as SEAP activity by Phospha-Light assay; assay type: functional, organism-based, Hepacivirus hominis
Method in brief: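 Ava5-EG(Δ4AB)SEAP reporter cells seeded 6×10^3/well, after 24 h dosed with a concentration series. At 48 h medium replaced with fresh medium at same concentrations, incubated 24 h more. Secreted alkaline phosphatase in medium measured by chemiluminescent kit. EC50 from dose–response; three replicate wells, means ± SD.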

[4] = Cytotoxicity against Hepatitis C virus infected human Ava5 cells assessed as cell viability after 5 days by MTS assay; assay type: cell-based; details: ava5, 120 h
Method in brief: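 Cells seeded, incubated overnight at 37 °C, 5% CO2, then medium replaced with compound-containing medium across a concentration range for five days. Viability by MTS colorimetric read at 490 nm after 2 h reagent incubation; ethanol as solvent control. Means ± SD.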

[5] = test system: Hepatitis C virus; assay: Antiviral activity against Hepatitis C virus infected in human Ava5 cells expressing EG(delta4AB)SEAP reporter gene assessed as decreased viral RNA level after 72 hrs by RTqPCR analysis; assay type: functional, organism-based; details: Hepacivirus hominis
Method in brief: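 Ava5 cells seeded 1.5×10^5/well, incubated overnight, treated with a concentration series for 72 h. Total RNA TRIzol-extracted; HCV genotype 1b RNA quantified by SYBR Green RT-qPCR. Levels expressed relative to untreated cells (100%); triplicate, means ± SD.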

[6] = test system: Hepatitis C virus; assay: Antiviral activity against Hepatitis C virus infected in human Ava5 cells expressing EG(delta4AB)SEAP reporter gene assessed as decreased NS3 protein level after 72 hrs by Western blotting; assay type: functional, organism-based; details: Hepacivirus hominis; method in brief: as §1
[7] = test system: Hepatitis C virus; assay: Antiviral activity against Hepatitis C virus JFH-1 infected in human Huh7 cells expressing G(delta4AB)SEAP reporter gene assessed as decreased NS3 protein level at 20 uM after 8 days by Western blotting; assay type: functional, organism-based; details: Hepacivirus hominis, Huh-7
Method in brief: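 Huh7-EG(Δ4B5A)SEAP cells seeded 5×10^4/well, incubated overnight, then infected with HCV JFH-1 (genotype 2a) at MOI 0.02 for 6 h. Unbound virus removed by medium replacement, then compound at 20 μM in basal medium for 7 days. Intracellular NS3 in lysates detected by Western blot.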

[8] = biological target: Signal transducer and activator of transcription 3 (Homo sapiens) (UniProt P40763); assay: Inhibition of STAT3 phosphorylation at Tyr 705 in human Ava5 cells after 72 hrs by Western blotting; assay type: cell-based
Sequence of Signal transducer and activator of transcription 3 (Homo sapiens) (P40763 whole entry): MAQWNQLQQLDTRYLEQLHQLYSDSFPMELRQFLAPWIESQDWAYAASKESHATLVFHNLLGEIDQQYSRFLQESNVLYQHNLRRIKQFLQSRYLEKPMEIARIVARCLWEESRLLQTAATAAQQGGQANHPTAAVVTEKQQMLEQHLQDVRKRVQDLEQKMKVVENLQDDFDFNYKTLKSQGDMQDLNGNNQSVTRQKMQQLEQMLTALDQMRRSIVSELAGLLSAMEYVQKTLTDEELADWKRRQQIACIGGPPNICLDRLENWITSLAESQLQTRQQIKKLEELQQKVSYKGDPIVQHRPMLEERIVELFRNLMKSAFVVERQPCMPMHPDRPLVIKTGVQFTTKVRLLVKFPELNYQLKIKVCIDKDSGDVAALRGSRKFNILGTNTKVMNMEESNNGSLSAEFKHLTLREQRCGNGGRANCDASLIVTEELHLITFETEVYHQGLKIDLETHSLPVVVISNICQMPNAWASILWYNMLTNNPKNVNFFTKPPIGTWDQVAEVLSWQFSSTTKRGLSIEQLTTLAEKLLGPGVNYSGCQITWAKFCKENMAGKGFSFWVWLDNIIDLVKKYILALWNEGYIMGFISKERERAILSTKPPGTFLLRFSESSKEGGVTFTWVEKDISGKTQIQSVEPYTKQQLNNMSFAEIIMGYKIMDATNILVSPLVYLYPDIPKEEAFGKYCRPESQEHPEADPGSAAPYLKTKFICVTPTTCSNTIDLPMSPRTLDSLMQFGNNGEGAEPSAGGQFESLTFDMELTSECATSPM
Method in brief: (§2)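 Ava5 cells incubated with a concentration series for 72 h. Whole-cell extracts were Western blotted with antibodies to STAT3 phosphorylated at Tyr705 and to total STAT3, with β-actin as loading control.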

[9] = biological target: Signal transducer and activator of transcription 3 (Homo sapiens) (UniProt P40763); assay: Effect on STAT3 protein production in human Ava5 cells after 72 hrs by Western blotting; assay type: cell-based; method in brief: as §2
[10] = test system: Huh-7; assay: Cytotoxicity against Hepatitis C virus JFH-1 infected human HuH7 cells; assay type: cell-based
[11] = Cytotoxicity against Hepatitis C virus infected human Ava5 cells assessed as cell viability after 5 days by MTS assay in presence of IFN-alpha; assay type: cell-based; details: ava5, 120 h
[12] = test system: Hepatitis C virus; assay: Antiviral activity against Hepatitis C virus infected in human Ava5 cells assessed as decreased NS3 protein level at 5 uM after 72 hrs by Western blotting; assay type: functional, organism-based; details: Hepacivirus hominis; method in brief: as §1

Row | SMILES | Activity [1] | Activity [2] | EC50 [3] [µM] | Activity ([3]; Hepacivirus hominis) | Activity [4] | Activity [5] | Activity [6] | Activity [7] | inhibition [8] | Activity [9] | Activity [10] | Activity [11] | Activity [12]
1 | COc1ccc2c(O[C@@H]3C[C@H]4C(=O)N[C@]5(C(=O)O)C[C@H]5/C=C\CCCCC[C@H](NC(=O)OC5CCCC5)C(=O)N4C3)cc(-c3csc(NC(C)C)n3)nc2c1 | Active |  |  |  |  |  |  |  |  |  |  |  | 
2 | C[C@@H]1CC[C@@]2(OC1)O[C@H]1C[C@H]3[C@@H]4CC=C5C[C@@H](O)CC[C@]5(C)[C@H]4CC[C@]3(C)[C@H]1[C@@H]2C [DISOGENIN] |  | Active | 3.8 | Dose-dependent effect | Non-toxic | Dose-dependent effect | Dose-dependent effect | Active | Dose-dependent effect | inactive | Non-toxic | Non-toxic | Active
